Assay [1] concerns the target T1, Neuropeptide Y receptor type 4 (Homo sapiens, UniProt P50391). Briefly: Binding affinity to human NPY Y4 receptor expressed in CHO cells co-expressing Gqi5-mtAEQ assessed as slow dissociation half life t1/2(2) at 1.5 uM incubated for 2 hrs in presence of 200-fold excess of (2R,7R)-Diaminooctanedioyl-bis(Tyr-Arg-Leu-Arg-Tyr-amide)Hexa(hydrotrifluoroacetate) by liquid scintillation counting. It is filed as cell-based. The conditions noted are these: tested as the 3H-labelled form.

Assay [2] concerns the target T2, Neuropeptide Y receptor type 1 (Homo sapiens, UniProt P25929).
T2 sequence (P25929 whole entry): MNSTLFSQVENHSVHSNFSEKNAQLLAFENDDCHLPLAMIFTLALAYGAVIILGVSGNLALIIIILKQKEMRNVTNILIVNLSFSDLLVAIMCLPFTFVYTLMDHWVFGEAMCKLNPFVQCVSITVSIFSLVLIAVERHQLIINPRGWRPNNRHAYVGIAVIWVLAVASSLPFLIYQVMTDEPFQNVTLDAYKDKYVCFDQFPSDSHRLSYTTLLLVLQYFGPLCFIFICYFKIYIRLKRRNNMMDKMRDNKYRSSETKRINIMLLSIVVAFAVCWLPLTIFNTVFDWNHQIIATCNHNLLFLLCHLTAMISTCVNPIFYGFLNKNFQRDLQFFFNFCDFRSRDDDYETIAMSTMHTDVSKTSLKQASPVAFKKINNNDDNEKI
Briefly: Displacement of [3H]UR-MK136 from human NPY Y1 receptor expressed in human MCF7 cells by liquid scintillation counting. It counts as cell-based. A general note: Displacement assays read how much labelled ligand stays bound in the presence of the test substance.

Assay [3] has as its target T1, Neuropeptide Y receptor type 4. The assay can be described thus: Intrinsic activity at human NPY Y4 receptor expressed in HEK293 cells co-expressing CRE-Luc gene assessed as inhibition of forskolin stimulated luciferase activity after 4.5 hrs by luminescence assay relative to pancreatic polypeptide. It counts as functional, cell-based. An outline of the steps: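 HEK293 cells stably co-transfected with a CRE-controlled firefly luciferase reporter and hY4R, tested in phenol-red-free DMEM, pH 7.4. […] The maximal inhibition by PP was set to 0% activity (α = 1.0). Data are means ± SEM of at least 3 experiments in triplicate.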

T1 sequence (P50391 whole entry): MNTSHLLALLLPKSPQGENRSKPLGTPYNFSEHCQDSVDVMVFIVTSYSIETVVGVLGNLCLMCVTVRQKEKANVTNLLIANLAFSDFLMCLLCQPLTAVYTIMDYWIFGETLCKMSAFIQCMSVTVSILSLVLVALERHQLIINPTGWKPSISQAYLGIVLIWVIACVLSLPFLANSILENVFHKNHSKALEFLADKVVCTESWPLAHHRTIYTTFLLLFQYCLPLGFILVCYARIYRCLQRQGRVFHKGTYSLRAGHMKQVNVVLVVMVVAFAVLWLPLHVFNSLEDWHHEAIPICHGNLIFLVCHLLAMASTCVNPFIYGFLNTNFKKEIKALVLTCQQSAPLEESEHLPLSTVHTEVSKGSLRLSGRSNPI

Turning to `CCC(=O)N[C@@H](CCCC[C@H](N)C(=O)N[C@@H](Cc1ccc(O)cc1)C(=O)N[C@@H](CCCNC(=N)N)C(=O)N[C@@H](CC(C)C)C(=O)N[C@@H](CCCNC(=N)N)C(=O)N[C@@H](Cc1ccc(O)cc1)C(N)=O)C(=O)N[C@@H](Cc1ccc(O)cc1)C(=O)N[C@@H](CCCNC(=N)N)C(=O)N[C@@H](CC(C)C)C(=O)N[C@@H](CCCNC(=N)N)C(=O)N[C@@H](Cc1ccc(O)cc1)C(N)=O`, in assay [1], the T1/2 came to 4.82 h. In assay [2], the inhibitory constant (Ki) (usually a dissociation constant, usually derived from enzyme kinetics or from competition with a known ligand) amounted to 0.4 µM. In addition, the Intrinsic activity in assay [3] is 1.

The values above are taken from ChEMBL document CHEMBL4477203 (J Med Chem, 2016).
